Measured values published in ChEMBL document CHEMBL3745678, “Novel β-Carboline/Hydroxamic Acid Hybrids Targeting Both Histone Deacetylase and DNA Display High Anticancer Activity via Regulation of the p53 Signaling Pathway” (J Med Chem, 2015).
Blank lines part the entries; values can stand above or below the compound they belong to. Active and inactive are the calls of the source. The rule behind the calls is not given here.

Tests used:
[1] = system: LoVo; assay: Antiproliferative activity against human LoVo cells assessed as cell viability after 48 hrs by MTT assay; type: functional, cell-based
[2] = Antiproliferative activity against human SW620 cells assessed as cell viability after 48 hrs by MTT assay; type: functional, cell-based; details: SW-620, 48 h
[3] = Antiproliferative activity against human HCT116 cells assessed as cell viability after 48 hrs by MTT assay; type: functional, cell-based, HCT-116; details: for IC50: Homo sapiens, HCT-116, 48 h
[4] = system: HCT-116; assay: Induction of DNA damage in human HCT116 cells assessed as histone H2AX phosphorylation at S139 at 20 uM after 12 hrs by western blot analysis; type: functional, cell-based
Method in brief: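 HCT116 cells treated for 12 h, then lysed on ice in PBS with 1% Nonidet P-40, 0.5% sodium deoxycholate, 0.1% SDS and protease inhibitors. Up to 50 µg protein run on SDS-PAGE and blotted to PVDF. Probed overnight at 4 °C with anti-H2AX S139ph, with ECL detection. Band intensity scanned relative to β-actin, three separate experiments.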

[5] = molecular target: Histone deacetylase; assay: Inhibition of HDAC in human HeLa cell nuclear extract using Boc-Lys (Ac)-AMC as substrate after 60 mins by fluorometric analysis; type: cell-based
[6] = molecular target: T1, Histone deacetylase 8 (Homo sapiens, UniProt Q9BY41); assay: Inhibition of recombinant human HDAC8 using Boc-Lys (Ac)-AMC as substrate after 60 mins by fluorometric analysis
T1 sequence (Q9BY41 whole entry): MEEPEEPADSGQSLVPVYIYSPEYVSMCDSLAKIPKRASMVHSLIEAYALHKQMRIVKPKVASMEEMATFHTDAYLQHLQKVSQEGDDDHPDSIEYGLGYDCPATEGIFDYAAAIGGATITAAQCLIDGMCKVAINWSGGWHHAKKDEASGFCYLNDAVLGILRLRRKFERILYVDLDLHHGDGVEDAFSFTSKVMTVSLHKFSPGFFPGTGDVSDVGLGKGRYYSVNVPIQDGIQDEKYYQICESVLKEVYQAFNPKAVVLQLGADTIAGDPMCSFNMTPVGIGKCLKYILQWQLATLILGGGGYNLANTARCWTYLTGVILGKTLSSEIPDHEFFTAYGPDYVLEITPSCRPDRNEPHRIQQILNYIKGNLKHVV

[7] = system: HCT-116; assay: Induction of DNA damage in human HCT116 cells assessed as histone H2AX phosphorylation at S139 after 12 hrs by western blot analysis; type: functional, cell-based
Method in brief: (§1)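 DNA-damage marker. HCT116 cells treated 12 h with compound or vehicle. Lysates immunoblotted with anti-H2AX S139ph, and β-actin served as the control. Relative levels were obtained by densitometric scanning; means ± SD of three separate experiments.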

[8] = system: SW480; assay: Antiproliferative activity against human SW480 cells assessed as cell viability after 48 hrs by MTT assay; type: functional, cell-based; details: SW480, 48 h
[9] = system: HCT-116; assay: Potency index, ratio of SAHA IC50 to compound IC50 for human HCT116 cells; type: functional
Method in brief: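 HCT116 cells seeded at 10^4 cells/ml and adhered overnight, then treated 48 h over a concentration series with 0.1% DMSO as control. MTT readout; IC50 derived from inhibition % = (1 − OD treated/OD control) × 100, three independent measurements. Index = SAHA IC50 ÷ compound IC50.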

[10] = molecular target: Cellular tumor antigen p53 (Homo sapiens) (UniProt P04637); assay: Induction of p53 activation in human HCT116 cells assessed as upregulation of p21 expression at 1 to 5 uM after 12 hrs by western blot analysis; type: cell-based; details: HCT-116
Method in brief: (§2)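 HCT116 cells exposed 12 h to compound or vehicle, then lysed on ice in PBS with 1% NP-40, 0.5% deoxycholate, 0.1% SDS and protease inhibitors. Up to 50 µg protein run on SDS-PAGE and immunoblotted for phospho-p53 (Ser15), p53 and p21. Bands quantified by densitometry against β-actin; mean ± SD of three experiments.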

[11] = molecular target: Histone deacetylase 1 (Homo sapiens, UniProt Q13547); assay: Inhibition of recombinant human HDAC1 using Boc-Lys (Ac)-AMC as substrate after 60 mins by fluorometric analysis
[12] = molecular target: T2, Protein deacetylase HDAC6 (Homo sapiens, UniProt Q9UBN7); assay: Inhibition of recombinant human HDAC6 using Boc-Lys (Ac)-AMC as substrate after 60 mins by fluorometric analysis
T2 sequence (Q9UBN7 whole entry): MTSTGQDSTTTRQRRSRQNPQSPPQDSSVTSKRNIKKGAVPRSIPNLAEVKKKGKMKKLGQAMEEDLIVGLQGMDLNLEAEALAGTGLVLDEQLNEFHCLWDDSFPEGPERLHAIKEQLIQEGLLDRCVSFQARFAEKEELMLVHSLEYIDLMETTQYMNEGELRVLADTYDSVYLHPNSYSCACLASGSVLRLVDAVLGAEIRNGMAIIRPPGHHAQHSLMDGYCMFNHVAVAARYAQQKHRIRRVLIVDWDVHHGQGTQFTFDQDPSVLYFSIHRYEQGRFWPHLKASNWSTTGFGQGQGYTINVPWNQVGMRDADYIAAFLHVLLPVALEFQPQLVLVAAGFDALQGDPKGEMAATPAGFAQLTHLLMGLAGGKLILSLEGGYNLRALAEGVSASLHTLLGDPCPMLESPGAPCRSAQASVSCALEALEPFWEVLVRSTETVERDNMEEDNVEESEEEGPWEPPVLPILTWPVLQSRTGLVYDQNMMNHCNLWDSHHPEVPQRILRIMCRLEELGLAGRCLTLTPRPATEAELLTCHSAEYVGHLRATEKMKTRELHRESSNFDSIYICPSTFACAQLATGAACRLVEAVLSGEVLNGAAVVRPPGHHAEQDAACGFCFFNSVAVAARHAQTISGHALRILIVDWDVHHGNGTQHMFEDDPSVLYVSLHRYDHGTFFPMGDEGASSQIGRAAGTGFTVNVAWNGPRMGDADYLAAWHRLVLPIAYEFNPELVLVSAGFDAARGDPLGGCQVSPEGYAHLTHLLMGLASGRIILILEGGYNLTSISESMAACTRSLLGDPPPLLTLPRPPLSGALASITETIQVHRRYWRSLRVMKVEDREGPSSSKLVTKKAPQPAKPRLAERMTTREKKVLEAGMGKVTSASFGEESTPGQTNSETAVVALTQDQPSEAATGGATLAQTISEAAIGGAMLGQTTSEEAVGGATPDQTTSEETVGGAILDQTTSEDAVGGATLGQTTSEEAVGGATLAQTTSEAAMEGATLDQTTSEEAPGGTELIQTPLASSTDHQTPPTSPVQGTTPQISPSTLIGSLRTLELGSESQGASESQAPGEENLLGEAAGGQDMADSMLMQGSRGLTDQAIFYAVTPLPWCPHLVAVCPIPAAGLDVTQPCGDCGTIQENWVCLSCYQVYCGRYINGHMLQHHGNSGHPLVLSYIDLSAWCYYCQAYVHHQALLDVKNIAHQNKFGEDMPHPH

[13] = system: HCT-116; assay: Induction of DNA damage in human HCT116 cells assessed as histone H2AX phosphorylation at S139 at 1 to 5 uM after 12 hrs by western blot analysis; type: functional, cell-based; method in brief: as §1
[14] = Cytotoxicity against rat IEC-18 cells assessed as survival after 48 hrs by MTT assay; type: cell-based
Method in brief: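 HCT116 and rat IEC-18 cells incubated 48 h over a 0–5 µM range. Viability measured by MTT and expressed as % of control. GI50 taken from the inhibition curves; three independent experiments.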

[15] = system: HCT-116; assay: Induction of apoptosis in human HCT116 cells at 5 uM after 48 hrs by annexin V-FITC/propidium iodide staining-based flow cytometric analysis; type: functional
Method in brief: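 HCT116 cells cultured overnight, then exposed in triplicate for 48 h to 0.1, 1.0 or 5.0 µM, SAHA 5.0 µM or vehicle. Stained with FITC-Annexin V/PI for 15 min at room temperature.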

[16] = molecular target: Cellular tumor antigen p53 (Homo sapiens) (UniProt P04637); assay: Activation of p53 in human HCT116 cell at 0.1 to 5 uM after 12 hrs by western blot analysis; type: cell-based; details: HCT-116; method in brief: as §2
[17] = molecular target: Cellular tumor antigen p53 (Homo sapiens) (UniProt P04637); assay: Activation of p53 in human HCT116 cells assessed as p53 phosphorylation at ser15 residue at 0.1 to 5 uM after 12 hrs by western blot analysis; type: cell-based; details: HCT-116; method in brief: as §2
[18] = system: HCT-116; assay: Induction of PARP cleavage in human HCT116 cells at 1 to 5 uM after 48 hrs by western blot analysis; type: functional, cell-based
Method in brief: (§3)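 HCT116 cells treated 48 h with or without compound. Western blots probed for Bax, Bcl-2, cleaved caspase-3 and PARP. Band intensities relative to β-actin by densitometry; means ± SD from three separate experiments.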

[19] = system: HCT-116; assay: Induction of caspase-3 cleavage in human HCT116 cells at 1 to 5 uM after 48 hrs by western blot analysis; type: functional, cell-based; method in brief: as §3
[20] = molecular target: Cellular tumor antigen p53 (Homo sapiens) (UniProt P04637); assay: Induction of p53 activation in human HCT116 cells assessed as upregulation of p21 expression at 0.1 to 5 uM after 12 hrs by western blot analysis; type: cell-based; details: HCT-116; method in brief: as §2
[21] = Antitumor activity against human HCT116 cells xenografted in BALB/c mouse assessed as tumor weight at 90 mg/kg, po measured twice per week over 22 days (reference value: 1.38 +/- 0.13 g); type: functional, HCT-116

Sequence of Cellular tumor antigen p53 (Homo sapiens) (P04637 whole entry, looked up): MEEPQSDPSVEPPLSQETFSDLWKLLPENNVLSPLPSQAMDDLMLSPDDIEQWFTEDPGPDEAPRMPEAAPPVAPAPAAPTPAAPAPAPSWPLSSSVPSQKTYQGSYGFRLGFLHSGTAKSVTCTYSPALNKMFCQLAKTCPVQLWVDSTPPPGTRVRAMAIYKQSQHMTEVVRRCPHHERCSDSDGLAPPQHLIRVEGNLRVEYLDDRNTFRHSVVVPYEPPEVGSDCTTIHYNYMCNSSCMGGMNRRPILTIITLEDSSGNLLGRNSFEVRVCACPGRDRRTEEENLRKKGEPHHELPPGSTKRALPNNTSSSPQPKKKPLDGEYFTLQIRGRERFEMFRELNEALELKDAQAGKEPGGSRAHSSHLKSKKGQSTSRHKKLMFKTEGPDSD
Sequence of Histone deacetylase 1 (Q13547 whole entry): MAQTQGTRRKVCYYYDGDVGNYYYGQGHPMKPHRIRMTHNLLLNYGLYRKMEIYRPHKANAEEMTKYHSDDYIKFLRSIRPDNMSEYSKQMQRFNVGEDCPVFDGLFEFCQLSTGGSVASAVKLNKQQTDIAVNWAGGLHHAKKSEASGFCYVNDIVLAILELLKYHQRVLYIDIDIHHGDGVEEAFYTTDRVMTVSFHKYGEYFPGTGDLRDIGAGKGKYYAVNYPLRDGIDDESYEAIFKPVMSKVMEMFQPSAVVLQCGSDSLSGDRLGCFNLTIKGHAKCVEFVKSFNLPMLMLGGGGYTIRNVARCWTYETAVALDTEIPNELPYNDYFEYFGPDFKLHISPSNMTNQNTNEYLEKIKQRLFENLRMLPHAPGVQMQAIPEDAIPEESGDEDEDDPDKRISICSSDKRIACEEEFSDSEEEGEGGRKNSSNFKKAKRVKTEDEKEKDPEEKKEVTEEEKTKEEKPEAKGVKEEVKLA

SMILES: COc1ccc2c(c1)[nH]c1c(C)nccc12 [HARMINE]
IC50 [1]: 53.2 µM | IC50 [2]: 42.8 µM | IC50 [3]: 46.7 µM | Activity [4]: Active | IC50 [5]: > 10 µM

IC50 [6]: 0.57 µM | IC50 [1]: 3.02 µM | IC50 [8]: 3.15 µM | Activity [10]: Active | IC50 [11]: 0.24 µM | IC50 [12]: 0.15 µM | IC50 [5]: 0.51 µM
SMILES: COc1ccc(-c2nc(NC(=O)NCCCC(=O)NO)cc3c4ccccc4n(C)c23)cc1
IC50 [2]: 1.93 µM | IC50 [3]: 1.33 µM | Activity [7]: Dose-dependent effect | Ratio IC50 [9]: 4 | Activity [13]: Active

Activity [16]: inactive | Activity [17]: inactive | Activity [20]: Active
SMILES: O=C(CCCCCCC(=O)Nc1ccccc1)NO [VORINOSTAT]
GI50 at 48 h [14]: 9.95 µM | Activity [15]: 34.3% | GI50 [3]: 4.64 µM | Activity [18]: Active | Activity [19]: Active | Activity [13]: Active | Activity [21]: 0.62 g
